{"source": "ChEMBL document CHEMBL1148122", "about": "“Sesquiterpenoids from Tithonia diversifolia with potential cancer chemopreventive activity” (J Nat Prod, 2002)", "key": {"Col2": {"tested_on": "Col2", "assay": "Antiproliferative activity against human Col2 cells after 3 days by sulforhodamine B assay", "format": "functional, cell-based", "conditions": "for IC50: Col2, 72 h", "in_short": "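Col2 human colon cancer cells grown in MEME with 10% NEAA, antibiotic-antimycotic and 10% FBS at 37 °C, 5% CO2. Exponentially growing cells were added to wells containing compounds in DMSO and grown 3 days. Cells were then TCA-fixed and stained with 0.4% SRB in 1% acetic acid, and the dye was solubilized in 0.1 M Tris. Absorbance read at 515 nm; % growth calculated against day-0 and DMSO-control absorbances.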"}, "HL-60": {"tested_on": "HL-60", "assay": "Induction of cell differentiation of human HL60 cells at 4 ug/mL after 4 days by non-specific esterase determination", "format": "functional, cell-based", "conditions": "for % differentiation: HL-60, 96 h", "in_short": "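HL-60 cells kept in RPMI 1640 with 10% fetal calf serum and penicillin/streptomycin at 37 °C, 5% CO2. Cells at 1.2 × 10^5 cells/mL, preincubated 18 h, then added to compounds in DMSO (final 0.1% v/v). After 4 days, α-naphthyl acetate esterase was stained cytochemically, ≥200 cells counted microscopically in duplicate, and the % differentiated cells recorded.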"}, "[1]": {"assay": "Inhibition of 7,12-dimethylbenz[a]anthracene-induced preneoplastic lesions in a BALB/c mouse mammary gland culture at 10 ug/mL treated for 10 days before DMBA-challenge measured after 14 days", "format": "functional, tissue-based", "in_short": "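BALB/c female mice were primed 9 days with estradiol (1 µg) and progesterone (1 mg). Second thoracic mammary glands were cultured 10 days at 37 °C in 95% O2/5% CO2 in Waymouth's 752/1 MB medium with insulin, prolactin, aldosterone and hydrocortisone. DMBA 2 µg/mL was given at 72–96 h and compounds on days 1–10. Glands then regressed 14 days with insulin only and were scored for lesion incidence. % inhibition is relative to the DMBA control.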"}}, "note": "Calls of active or inactive are those of the source. The calls are words filed in the database; no cut-off is given here.", "data": [{"smiles": "C=C1C(=O)O[C@@H]2/C=C(/C)C(=O)[C@@H]3O[C@H]3[C@](C)(O)C[C@@H](OC(=O)C(C)C)[C@@H]12", "values": [{"measurement": "IC50", "setting": "Col2", "value": 1.7, "unit": "µg/mL"}, {"measurement": "% differentiation", "setting": "HL-60", "value": "< 10", "unit": "%"}, {"measurement": "% inhibition", "setting": "[1]", "value": 44.4, "unit": "%"}]}, {"smiles": "COC(=O)/C=C/[C@@H]1CC[C@@]2(C)CC[C@@H](OC(C)=O)[C@@](C)(O)[C@@H]2C1", "values": [{"measurement": "IC50", "setting": "Col2", "value": "> 20", "unit": "µg/mL"}, {"measurement": "% differentiation", "setting": "HL-60", "value": "< 10", "unit": "%"}]}, {"smiles": "C=C1C(=O)O[C@H]2[C@H]1[C@H](OC(=O)C(C)C)C[C@@]1(C)[C@H](O)C[C@H](OC(C)=O)[C@@](C)(O)[C@H]21", "note": "[TITHOFOLINOLIDE]", "values": [{"measurement": "IC50", "setting": "Col2", "value": "> 20", "unit": "µg/mL"}, {"measurement": "% differentiation", "setting": "HL-60", "value": 37.4, "unit": "%"}, {"measurement": "% inhibition", "setting": "[1]", "value": 40.2, "unit": "%"}]}, {"smiles": "C=C1C(=O)O[C@@H]2C[C@H](C)[C@]3(O)O[C@@](C)(C[C@H]3O)C[C@@H](OC(=O)C(C)C)[C@@H]12", "values": [{"measurement": "IC50", "setting": "Col2", "value": "> 20", "unit": "µg/mL"}, {"measurement": "% differentiation", "setting": "HL-60", "value": "< 10", "unit": "%"}]}, {"smiles": "C=C(C(=O)OC)[C@@H]1CC[C@@]2(C)CC[C@@H](OC(C)=O)[C@@](C)(O)[C@@H]2C1", "values": [{"measurement": "Activity", "setting": "Col2", "value": "inactive"}, {"measurement": "Activity", "setting": "HL-60", "value": "inactive"}]}, {"smiles": "C=C1C(=O)O[C@@H]2/C=C(/C)C(=O)/C=C/[C@](C)(O)C[C@@H](OC(=O)C(C)C)[C@@H]12", "note": "[TAGITININ C]", "values": [{"measurement": "IC50", "setting": "Col2", "value": 0.7, "unit": "µg/mL"}, {"measurement": "% differentiation", "setting": "HL-60", "value": 20, "unit": "%"}, {"measurement": "% inhibition", "setting": "[1]", "value": 44.4, "unit": "%"}]}, {"smiles": "C=C1C(=O)O[C@@H]2C[C@H](C)[C@@]3(O)C[C@H](O)[C@@](C)(C[C@@H](OC(=O)C(C)C)[C@@H]12)O3", "values": [{"measurement": "Activity", "setting": "Col2", "value": "inactive"}, {"measurement": "Activity", "setting": "HL-60", "value": "inactive"}]}, {"smiles": "C=C1C(=O)O[C@H]2[C@H]1[C@H](OC(=O)C(C)C)C[C@@]1(C)[C@H](O)C[C@H](OC(C)=O)C(=C)[C@H]21", "values": [{"measurement": "IC50", "setting": "Col2", "value": 5.9, "unit": "µg/mL"}, {"measurement": "% differentiation", "setting": "HL-60", "value": 33.9, "unit": "%"}, {"measurement": "% inhibition", "setting": "[1]", "value": 63, "unit": "%"}]}, {"smiles": "C=C1C(=O)O[C@H]2[C@H]1[C@H](OC(=O)C(C)C)C[C@@](C)(O)[C@@H]1CC(=O)[C@@](C)(O)[C@H]21", "values": [{"measurement": "IC50", "setting": "Col2", "value": 18.9, "unit": "µg/mL"}, {"measurement": "% differentiation", "setting": "HL-60", "value": 32.4, "unit": "%"}, {"measurement": "% inhibition", "setting": "[1]", "value": 48.7, "unit": "%"}]}, {"smiles": "C=C1C(=O)O[C@@H]2C[C@H](C)[C@@]3(O)CC[C@@](C)(C[C@@H](OC(=O)C(C)C)[C@@H]12)O3", "values": [{"measurement": "Activity", "setting": "Col2", "value": "inactive"}, {"measurement": "Activity", "setting": "HL-60", "value": "inactive"}]}]}
